{"data": "Experimental data from different studies", "target": "Serine/threonine-protein kinase MARK2 (MARK2, Homo sapiens, UniProt Q7KZI7)", "note": "Protocols differ between the studies behind these lines."}
{"Compound": "COc1ccc2oc(-c3ccc4nc(N)oc4c3)c/c(=N\\c3ccccc3NC(=O)CCN)c2c1", "effect on": "binding", "concentration": "1 µM", "endpoint": "remaining binding", "result": "97%"}
{"Compound": "Cc1cc(O)c(-c2ccc([C@@H](C)CN(C)C)cc2)c2c1[nH]c(=O)c1sccc12", "effect on": "enzyme activity", "action": "inhibitor", "concentration": "0.1 µM", "endpoint": "inhibition", "result": "4.31%"}
{"Compound": "COc1ccc2[nH]c3c4[nH]c5ccc(OC)cc5c4c4c(c3c2c1)C(=O)NC4=O", "effect on": "binding", "concentration": "1 µM", "endpoint": "remaining binding", "result": "71%"}
{"Compound": "C=CC(=O)N1CCC([C@@H]2CCNc3c(C(N)=O)c(-c4ccc(Oc5ccccc5)cc4)nn32)CC1", "effect on": "enzyme activity", "action": "inhibitor", "concentration": "1 µM", "endpoint": "inhibition", "result": "0%"}
{"Compound": "Cc1ccc(NC(=O)c2ccnc(C(F)(F)F)c2)cc1-c1cc(OCCO)nc(N2CCOCC2)c1", "effect on": "binding", "concentration": "1 µM", "endpoint": "remaining binding", "result": "99%"}
{"Compound": "CCCCC(=O)Nc1ccc(-c2ccc3ncn(CCC)c(=O)c3c2)cn1", "effect on": "binding", "method": "competition with immobilised ligand", "concentration": "0.5 µM", "endpoint": "remaining binding", "result": "92%"}
{"Compound": "C1=C/COCc2cc(ccc2OCCN2CCCC2)Nc2nccc(n2)-c2cccc(c2)COC/1", "effect on": "binding", "concentration": "0.1 µM", "endpoint": "remaining binding", "result": "66%"}
{"Compound": "C=CC(=O)N1CCC[C@@H](n2nc(-c3ccc(Oc4ccccc4)cc3)c3c(N)ncnc32)C1", "effect on": "enzyme activity", "action": "inhibitor", "concentration": "1 µM", "endpoint": "inhibition", "result": "10%"}
